Data from ChEMBL document CHEMBL4229410, “Facile construction of fused benzimidazole-isoquinolinones that induce cell-cycle arrest and apoptosis in colorectal cancer cells” (Bioorg Med Chem, 2018).

Tests used:
[1] = test system: SW-620; test: Cell cycle arrest in human SW620 cells assessed as accumulation at G1-phase at 25 uM after 48 hrs by propidium iodide staining based flow cytometry (reference value: 40.56%); assay type: functional
[2] = test system: HT-29; test: Cell cycle arrest in human HT-29 cells assessed as accumulation at G1-phase at 25 uM after 48 hrs by propidium iodide staining based flow cytometry (reference value: 41.86%); assay type: functional
[3] = test system: SW-620; test: Cell cycle arrest in human SW620 cells assessed as accumulation at S-phase at 75 uM after 48 hrs by propidium iodide staining based flow cytometry (reference value: 43.72%); assay type: functional
[4] = test system: SW-620; test: Upregulation of p53 expression in human SW620 cells after 48 hrs by Western blot analysis; assay type: functional, cell-based
[5] = test system: SW-620; test: Induction of apoptosis in human SW620 cells assessed as early apoptotic cells at 25 uM after 48 hrs by Annexin-V-FITC/propidium iodide staining based flow cytometry (reference value: 0.4%); assay type: functional
[6] = test system: SW-620; test: Induction of apoptosis in human SW620 cells assessed as live cells at 50 uM after 48 hrs by Annexin-V-FITC/propidium iodide staining based flow cytometry (reference value: 97.5%); assay type: functional
[7] = test system: SW-620; test: Induction of apoptosis in human SW620 cells assessed as late apoptotic cells at 50 uM after 48 hrs by Annexin-V-FITC/propidium iodide staining based flow cytometry (reference value: 1.2%); assay type: functional
[8] = test system: HT-29; test: Induction of apoptosis in human HT-29 cells assessed as live cells at 50 uM after 48 hrs by Annexin-V-FITC/propidium iodide staining based flow cytometry (reference value: 93.2%); assay type: functional
[9] = test system: HT-29; test: Induction of apoptosis in human HT-29 cells assessed as necrotic cells at 75 uM after 48 hrs by Annexin-V-FITC/propidium iodide staining based flow cytometry (reference value: 1.6%); assay type: functional
[10] = test system: SW-620; test: Induction of apoptosis in human SW620 cells after 48 hrs by Annexin-V-FITC/propidium iodide staining based flow cytometry; assay type: functional, cell-based
[11] = test system: HT-29; test: Increase in PTEN expression in human HT-29 cells after 48 hrs by Western blot analysis; assay type: functional, cell-based
Procedure, shortened: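 HT29 or SW620 cells were treated at 0, 25, 50 and 75 μM for 48 h and lysed in RIPA with protease and phosphatase inhibitors. Protein was quantified by BCA. 50 μg lysate was run on 8–15% SDS-PAGE and transferred to PVDF. Blocking was 5% BSA/TBST for 2 h; primary antibodies were applied overnight at 4 °C, then HRP secondary 1 h at room temperature.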

[12] = target: Bone morphogenetic protein receptor type-2 (Homo sapiens) (UniProt Q13873); test: Inhibition of human BMPR2 (R179 to Q526 residues) expressed in mammalian expression system assessed as residual activity at 5 uM by KINOMEscan assay relative to control
[13] = target: Cyclin-dependent kinase 19 (Homo sapiens, UniProt Q9BWU1); test: Inhibition of human CDK11 (M1 to N360 residues) expressed in bacterial expression system assessed as residual activity at 5 uM by KINOMEscan assay relative to control
[14] = target: T1, Glycogen synthase kinase-3 beta (Homo sapiens, UniProt P49841); test: Inhibition of full length human GSK3B (M1 to T433 residues) expressed in mammalian expression system assessed as residual activity at 5 uM by KINOMEscan assay relative to control
[15] = target: Insulin-like growth factor 1 receptor (Homo sapiens, UniProt P08069); test: Inhibition of human IGF1R (L972 to D1294 residues) expressed in bacterial expression system assessed as residual activity at 5 uM by KINOMEscan assay relative to control
[16] = target: Serine/threonine-protein kinase STK11 (Homo sapiens) (UniProt Q15831); test: Inhibition of full length human LKB1 (M1 to Q433 residues) expressed in bacterial expression system assessed as residual activity at 5 uM by KINOMEscan assay relative to control
[17] = target: T2, MAP kinase-interacting serine/threonine-protein kinase 1 (Homo sapiens, UniProt Q9BUB5); test: Inhibition of full length human MKNK1 (M1 to L424 residues) expressed in mammalian expression system assessed as residual activity at 5 uM by KINOMEscan assay relative to control
[18] = target: Serine/threonine-protein kinase PAK 4 (Homo sapiens, UniProt O96013); test: Inhibition of partial length human PAK4 (Q144 to R438 residues) expressed in bacterial expression system assessed as residual activity at 5 uM by KINOMEscan assay relative to control
[19] = target: Serine/threonine-protein kinase pim-1 (Homo sapiens, UniProt P11309); test: Inhibition of human PIM1 (A15 to K313 residues) expressed in bacterial expression system assessed as residual activity at 5 uM by KINOMEscan assay relative to control
[20] = target: T3, SRSF protein kinase 3 (Homo sapiens, UniProt Q9UPE1); test: Inhibition of human SRPK3 (P41 to P567 residues) expressed in bacterial expression system assessed as residual activity at 5 uM by KINOMEscan assay relative to control
[21] = target: Tyrosine-protein kinase ABL1 (Homo sapiens, UniProt P00519, E255K); test: Binding affinity to human phosphorylated ABL1 E255K mutant (S229 to K512 residues) expressed in mammalian expression system by KINOMEscan assay
[22] = target: Tyrosine-protein kinase ABL1 (Homo sapiens, UniProt P00519); test: Binding affinity to human non-phosphorylated ABL1 (S229 to K512 residues) expressed in mammalian expression system by KINOMEscan assay
[23] = target: Bone morphogenetic protein receptor type-2 (Homo sapiens, UniProt Q13873); test: Binding affinity to human BMPR2 (R179 to Q526 residues) expressed in mammalian expression system by KINOMEscan assay
[24] = target: T1, Glycogen synthase kinase-3 beta; test: Binding affinity to full length human GSK3B (M1 to T433 residues) expressed in mammalian expression system by KINOMEscan assay
[25] = target: Inhibitor of nuclear factor kappa-B kinase subunit beta (Homo sapiens, UniProt O14920); test: Binding affinity to full length human IKKbeta (M1 to S756 residues) expressed in mammalian expression system by KINOMEscan assay
[26] = target: Mast/stem cell growth factor receptor Kit (Homo sapiens, UniProt P10721, T670I/V559D); test: Binding affinity to human KIT (I571 to D952 residues) V559D/T670I double mutant expressed in bacterial expression system by KINOMEscan assay
[27] = target: Mitogen-activated protein kinase kinase kinase 4 (Homo sapiens, UniProt Q9Y6R4); test: Binding affinity to human MAP3K4 (G1319 to E1608 residues) expressed in bacterial expression system by KINOMEscan assay
[28] = target: T2, MAP kinase-interacting serine/threonine-protein kinase 1; test: Binding affinity to full length human MKNK1 (M1 to L424 residues) expressed in mammalian expression system by KINOMEscan assay
[29] = target: T3, SRSF protein kinase 3; test: Binding affinity to human SRPK3 (P41 to P567 residues) expressed in bacterial expression system by KINOMEscan assay
[30] = target: High affinity nerve growth factor receptor (Homo sapiens, UniProt P04629); test: Binding affinity to human TRKA (G475 to G790 residues) expressed in mammalian expression system by KINOMEscan assay

In the case of CC(C)CN(C(=O)c1cccnc1)c1c2ccccc2c(=O)n2c1[nH]c1ccccc12, the Activity [1] is reported as 39.26%, the Activity [2] is reported as 42.5% and the Activity [3] is reported as 38.82%. For the same compound, the Activity [4] was “Dose-dependent effect”, the Activity [5] was 0.7% and the Activity [6] was 81.7%. It also gave an Activity [7] of 12.1%, an Activity [8] of 80.3% and an Activity [9] of 18.8%. For the same compound, the Activity [10] was “Dose-dependent effect”, the Activity [11] was “Dose-dependent effect” and the Activity [12] was 100%. For the same compound, the Activity [13] was 77%, the Activity [14] was 100% and the Activity [15] was 100%. The Activity [16] was 63%, the Activity [17] was 97% and the Activity [18] was 82%. For the same compound, the Activity [19] was 83%, the Activity [20] was 98% and the Kd [21] was ≥ 5 µM. The Kd [22] was ≥ 5 µM, the Kd [23] was ≥ 5 µM and the Kd [24] was ≥ 5 µM. For the same compound, the Kd [25] was ≥ 5 µM, the Kd [26] was ≥ 5 µM and the Kd [27] was ≥ 5 µM. The Kd [28] was ≥ 5 µM, the Kd [29] was ≥ 5 µM and the Kd [30] was ≥ 5 µM.
